# Experimental data from ChEMBL document CHEMBL1158033, “C-26 and C-30 apocarotenoids from seeds of Ditaxis heterantha with antioxidant activity and protection against DNA oxidative damage” (J Nat Prod, 2006).
# How the values were obtained:
# [1] = Antiradical activity assessed as DPPH radical scavenging activity at 1500 uM by spectrophotometry relative to control; assay type: physicochemical
# Procedure, shortened: (§1)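 Sample (150–1500 μM; MeOH, or Et2O for lycopene, β-carotene, astaxanthin) added to 150 μM DPPH in MeOH and kept in the dark at ~20 °C for 60 min. Absorbance read at 520 nm. Activity = 100 × (1 − Asample/Acontrol), with control lacking sample. Triplicates; Tukey's test and Pearson correlation.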
# [2] = Antiradical activity assessed as DPPH radical scavenging activity at 1050 uM by spectrophotometry relative to control; assay type: physicochemical; procedure, shortened: as §1
# [3] = Antigenotoxic activity against H2O2-induced oxidative DNA damage in rat lymphocyte assessed as olive tail moment at 1000 uM by comet assay; assay type: functional
# Procedure, shortened: (§2)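 Rat peripheral blood mononuclear cells isolated on Histopaque 1077, 1×10^7 cells/mL in cold PBS pH 7.4, viability >90% by trypan blue. Cells preincubated with sample in DMSO (5%) at 37 °C for 30 min, then H2O2 1 mM final, 37 °C for 10 min. Alkaline comet assay, ethidium bromide stain, image analysis of 50 cells, 400×. Mean ± SE of four values, one-way ANOVA.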
# Lymphocyte = assay: Antigenotoxic activity against H2O2-induced oxidative DNA damage in rat lymphocyte assessed as cauda tail moment at 1000 uM by comet assay; assay type: functional; procedure, shortened: as §2
# [4] = Antigenotoxic activity against H2O2-induced oxidative DNA damage in rat lymphocyte assessed as tail length at 1000 uM by comet assay; assay type: functional; procedure, shortened: as §2
# [5] = Antigenotoxic activity against H2O2-induced oxidative DNA damage in rat lymphocyte assessed as cauda tail moment at 500 uM by comet assay; assay type: functional; procedure, shortened: as §2
# [6] = Antigenotoxic activity against H2O2-induced oxidative DNA damage in rat lymphocyte assessed as olive tail moment at 500 uM by comet assay; assay type: functional; procedure, shortened: as §2
# [7] = Antigenotoxic activity against H2O2-induced oxidative DNA damage in rat lymphocyte assessed as tail length at 500 uM by comet assay; assay type: functional; procedure, shortened: as §2
# [8] = Antiradical activity assessed as DPPH radical scavenging activity at 150 uM by spectrophotometry relative to control; assay type: physicochemical; procedure, shortened: as §1
# [9] = Antiradical activity assessed as DPPH radical scavenging activity at 750 uM by spectrophotometry relative to control; assay type: physicochemical; procedure, shortened: as §1
SMILES,Activity [1] [%],Activity [2],Activity [8],Activity [9],Activity [3] [a.u.],Activity (Lymphocyte) [a.u.],Activity [4] [um],Activity [5] [a.u.],Activity [6] [a.u.],Activity [7] [um]
COC(=O)/C(C)=C/C=C/C(C)=C/C=C/C=C(C)/C=C/C=C(C)/C=C/[C@]12O[C@@H](CC1(C)C)C[C@]2(C)O [DITAXIN],12,Active,,,8.21,12.27,28.15,18.8,11.58,35.94
COC(=O)/C(C)=C/C=C/C=C(C)/C=C/C=C(C)/C=C/[C@@H]1C(C)=CC(=O)CC1(C)C [HETERANTHIN],21,Active,Active,Active,4.4,6.24,20.93,17.02,10.8,34.13
CC(C)=CCC/C(C)=C/C=C/C(C)=C/C=C/C(C)=C/C=C/C=C(C)/C=C/C=C(C)/C=C/C=C(\C)CCC=C(C)C [LYCOPENE],36,Active,,,,,,,,

# The next lines start with results.
Activity [1] [%],Activity [2],Activity [8],Activity [9],SMILES,Activity [3] [a.u.],Activity (Lymphocyte) [a.u.],Activity [4] [um],Activity [5] [a.u.],Activity [6] [a.u.],Activity [7] [um]
52,Active,,,CC1=C(/C=C/C(C)=C/C=C/C(C)=C/C=C/C=C(C)/C=C/C=C(C)/C=C/C2=C(C)C(=O)[C@@H](O)CC2(C)C)C(C)(C)C[C@H](O)C1=O [ASTAXANTHIN],,,,,,
36,Active,,,CC1=C(/C=C/C(C)=C/C=C/C(C)=C/C=C/C=C(C)/C=C/C=C(C)/C=C/C2=C(C)CCCC2(C)C)C(C)(C)CCC1 [BETA CAROTENE],,,,,,
